Bioassay records deposited in PubChem BioAssay by several laboratories.
MC4R barr agon – activates human MC4R beta-arrestin recruitment; hit rate 0.98% among 360,000; U2OS MC4R beta-arrestin complementation, luminescence; percent of melanotan II response, DMSO zero; AID 540308; activation, % at 8.9 µM;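 active = activation above a per-plate cutoff, the mean activation of sample wells on that plate plus 3 SD, cut at about 8% in these data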
Target sequence (P32245 whole entry, looked up): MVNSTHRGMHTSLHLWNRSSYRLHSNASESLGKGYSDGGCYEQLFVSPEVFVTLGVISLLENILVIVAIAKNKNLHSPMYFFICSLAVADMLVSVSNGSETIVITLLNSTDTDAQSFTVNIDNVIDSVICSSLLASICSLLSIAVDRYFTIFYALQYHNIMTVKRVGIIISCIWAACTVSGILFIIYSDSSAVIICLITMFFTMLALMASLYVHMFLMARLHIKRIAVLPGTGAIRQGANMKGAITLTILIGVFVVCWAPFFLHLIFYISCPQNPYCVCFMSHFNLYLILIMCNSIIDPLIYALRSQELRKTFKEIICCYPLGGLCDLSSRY
NTR1 ag – activates human neurotensin receptor 1. P30989. NTR1-U2OS beta-arrestin-GFP spot imaging, agonist mode. activation, % at 20 µM. hit rate 0.17% among 330,000. AID 493036;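 active = activation at or above 40% of the spot to cytoplasm intensity ratio, with at least 20 cells analyzed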;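 also: 0% = DMSO without peptide and 100% = 100 nM NTR1 peptide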
MC4R antag cAMP – antagonists of human melanocortin 4 receptor (MC4R); MC4R-expressing cells, MTII-stimulated cAMP, LANCE TR-FRET; inhibition, % at 6.5 µM; hit rate 0.48% among 360,000; AID 540295;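 active = inhibition above its plate's cutoff, the mean of tested wells on that plate plus 3 SD, cut at about 29% in these data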;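 also: 0% = Melanotan II alone and 100% = Melanotan II plus saturating MCL0020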
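System: U2OS-MC4R stable cell line; Technique: Eu-cAMP/anti-cAMP TR-FRET, emission 671 nm; Repeats: single well per compound; Also added: Melanotan II; Dosing: one concentration, 6.5 µM nominal; Schedule: 30-min compound, 1-h challenge, 1-h detection, room temperature.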
AI-2 QS modul – modulates the Vibrio harveyi AI-2 quorum sensing system | activity change, % at 7.5 µM | Vibrio harveyi JMH597 AI-2 luminescence/OD600 ratio, 9 h; active compounds read low; strain lacks LuxN and CqsS sensors; 0 = neutral-control median | hit rate 0.4% among 300,000; in the data active = activity change below about -75%, passing the limit was not always enough;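 also: luminescence divided by OD600 gain over 9 h not by final OD600 alone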
U2OS cAMP counter – U2OS forskolin cAMP inhibition counter-screen | hit rate 26% among 1,600 | shares compounds with MC4R antag cAMP | parental U2OS, LANCE TR-FRET | AID 602193 | inhibition, % at 6.5 µM;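 active = mean inhibition over triplicates above the low-control well mean plus 3 SD, set per campaign, cut at about 13% in these data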;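 also: signal is single emission at 671 nm which falls as cellular cAMP rises; 0% = forskolin-stimulated wells and 100% = buffer without forskolin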
MC4R antag conf – human MC4R cAMP antagonism confirmation; inhibition, % at 6.5 µM; MC4R-expressing cells, MTII-stimulated cAMP, TR-FRET; hit rate 27% among 1,600; shares compounds with MC4R antag cAMP; in the data active = inhibition above about 29%;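 also: 0% = agonist stimulated wells alone and 100% = agonist stimulated wells plus saturating reference antagonist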
Numbers without * were called inactive; / = no result shown. This is a sample that favours compounds with a hit; in the whole collection about 1.8% have one here.

SMILES	MC4R barr agon	NTR1 ag	MC4R antag cAMP	AI-2 QS modul	U2OS cAMP counter	MC4R antag conf
COCCOc1ccc(C(F)(F)F)cc1NC(=O)c1ccc(F)cc1	7	3	-2	28	/	/
CN1CCc2c(sc3nc(SCC(=O)NCc4ccco4)n(-c4ccccc4)c(=O)c23)C1	-2	1	-5	15	/	/
Cn1c(=O)c2c(-c3ccccc3)n(-n3cnnc3)cc2n(C)c1=O	-2	6	29*	-10	2	10
COc1cc(C(=S)N2CCOCC2)ccc1OC(=O)c1ccc([N+](=O)[O-])cc1[N+](=O)[O-]	-1	4	37*	20	6	28
COc1ccc(C(=O)Nc2ccc(N3CCN(Cc4ccccc4)CC3)cc2)cc1	-1	1	-4	14	/	/
Cc1ccc(N2CC(C(=O)Nc3ccc(S(=O)(=O)N4CCOCC4)cc3)CC2=O)cc1 (stereo not given)	-1	0	10	6	/	/
Cc1ccccc1-c1n[nH]c(=S)o1	-2	3	42*	36	25*	47*
O=C(Cc1cccc2ccccc12)N1CCN(c2ncccn2)CC1	-1	0	30*	5	2	-2
COc1ccc(CCn2c(C)cc(C(=O)COC(=O)c3cnc(C)cn3)c2C)cc1	0	0	-2	34	/	/
CC(C)CN1C(=O)C(=O)N(CC(=O)c2ccc[nH]2)C1=O	0	1	5	12	/	/
COc1ccc(S(=O)(=O)NNC(=O)C(=O)NNc2ccccn2)cc1	1	0	31*	29	2	-18
COc1cccc(-c2cnc3c(NC(C)=O)cc(-c4cccc(C(=O)NCCO)c4)cn23)c1	8	/	20	/	/	/
CC(C)CN(CCCNC(=O)CN1C(=O)COc2ccc(S(=O)(=O)N3CCOCC3)cc21)CC(C)C	-1	1	11	12	/	/
COc1cc(OC)cc(C(=O)Nc2ccccc2-c2nnn(CC(=O)Nc3cc(C)on3)n2)c1	8.8*	9	30*	1	6	14
CCN(CC)C(=O)C(C)N(C#N)c1nc(SC)nc(N(C)C)n1 (stereo not given)	0	1	0	0	/	/
Cc1cc(C)nc(NS(=O)(=O)c2ccc(NC(=O)C3COc4ccccc4O3)cc2)n1 (stereo not given)	-1	2	29*	3	2	3
O=C(NCC(=O)N1CCN(S(=O)(=O)/C=C/c2ccccc2)CC1)c1ccccc1F	-2	0	-2	36	/	/
O=C(COC(=O)/C=C/c1cccc(C(F)(F)F)c1)NCc1cccs1	1	1	-1	/	/	/
COc1cc([N+](=O)[O-])cc(/C=N/NC(=O)Cn2nccc2C)c1O	-2	0	29*	1	-6	-14
CCN(CC(=O)Nc1c(F)cccc1F)C(=O)c1nn(C)c(=O)c2ccccc12	-1	-2	0	/	/	/
CC1CC(Nc2ccccc2)c2ccccc2N1C(=O)c1ccncc1 (stereo not given)	-1	-1	34*	24	3	5
O=C1/C(=C/c2ccc([N+](=O)[O-])cc2)C=C(c2ccccc2)N1c1ccc(O)cc1	-1	20	32*	13	9	20
COC(=O)c1cc(C(=O)NCc2ccccc2)c(=O)[nH]c1C	0	0	30*	5	3	7
CN(c1ccc(OCC(=O)OCC(=O)Nc2ccccc2)cc1)S(=O)(=O)c1cccs1	-1	-2	31*	30	14*	37*
O=C(CN1CCOCC1)c1c[nH]c2ccccc12	-2	0	3	14	/	/
SMILES	MC4R barr agon	NTR1 ag	MC4R antag cAMP	AI-2 QS modul	U2OS cAMP counter	MC4R antag conf
Cc1ccc(NC(=O)c2cc(N3C(=O)C=CC3=O)ccc2N2CCOCC2)cc1	-2	/	69*	27	9	50*
CCOC(=O)c1ccccc1NS(=O)(=O)c1cnn(CC)c1C	0	0	-3	3	/	/
CC(=O)Nc1cccc(NC(=O)CSc2ncc(C(=O)Nc3ccccc3)c(=O)n2C)c1	-4	4	30*	0	0	20
C#CCOCCOCCOCCNc1nc(N2CCN(C(=O)CCCCCCCCCCNC(=O)[C@H]([C@@H](C)CC)n3cc(CCCCN=C(N)N)nn3)CC2)nc(N2CCN(C(=O)CCCCCCCCCCNC(=O)[C@@H]([C@H](C)O)n3cc(C)nn3)CC2)n1	-1	9	38*	/	19*	55*
NC(CCc1ccccc1)c1csc(NC(=O)NCCc2ccccc2)n1 (stereo not given)	2	/	3	/	/	/
O=C(COC(=O)c1cnc(Cl)c(Cl)c1)NCCC1=CCCCC1	-2	8	38*	31	28*	36*
CCOc1ccccc1NC(=O)COC(=O)CNS(=O)(=O)c1ccc(C)cc1	0	1	31*	13	17*	35*
CCN(C[C@H]1N[C@@](CC)(C(=O)OC)[C@H]2C(=O)N(Cc3ccccc3)C(=O)[C@@H]12)C(=O)c1ccc(C(C)(C)C)cc1	-2	4	41*	/	-2	21
O=C1N[C@@H](Cc2c[nH]c3ccccc23)C(=O)N[C@H]1Cc1ccccc1	-1	/	4	/	/	/
COc1cc(C2CC(=O)Oc3c2c(=O)n(C)c2ccccc32)cc(OC)c1OC (stereo not given)	-2	-1	38*	-14	0	4
Clc1ccc(-c2nnc3n2CCCCS3)cc1	1	-1	35*	11	-2	-7
CCC(C)NS(=O)(=O)c1ccc(S(=O)(=O)N(CCc2ccc(OC)c(OC)c2)Cc2cccs2)cc1 (stereo not given)	-1	3	32*	43	-10	-18
O=C1C(=O)N(c2ccccn2)C(c2cccc(F)c2)/C1=C(/O)c1ccccc1 (stereo not given)	1	0	29*	6	-2	-23
CCOCCC(=O)Nc1ccc2c(c1)c(=O)n(C)n2-c1ccccc1F	0	/	-1	/	/	/
COc1ccc(N(C)S(=O)(=O)c2cccc(C(=O)OCC(=O)N3CC(C)CC(C)C3)c2)cc1 (stereo not given)	-1	3	5	/	/	/
O=C(NCC(=O)N1CCN(S(=O)(=O)/C=C/c2ccccc2)CC1)c1ccc(Cl)cc1	4	2	31*	19	1	-7
CCOc1ccc(NC(=O)CNC(=O)c2nn(-c3ccc(OC)c(OC)c3)c(=O)c3ccccc23)cc1	1	-2	38*	/	13	19
CCOC(=O)c1c(C)[nH]c(C(=O)CSc2nc(C)cc(C)n2)c1C	-3	2	-3	12	/	/
O=C1OCCC1Sc1nnnn1-c1ccc(Cl)cc1 (stereo not given)	-2	1	38*	-2	22*	39*
CC(=O)C(C(c1ccccc1)c1c[nH]c2ccccc12)[N+](=O)[O-] (stereo not given)	5	1	8	14	/	/
Clc1ccc(-c2nc3cc(CN4CCCCC4)ccc3o2)cc1	-1	/	1	29	/	/
C=CCSc1nsc(NC(=O)Nc2ccc(F)cc2)n1	5	23	2	7	/	/
